Source: PMC3667888 (Channels, 2013)
Residue numbers refer to the chain shown, from its start.

Assays:
[1] = molecular target: T1, wild-type Kv4.2/KChIP1b channels (Rattus norvegicus, UniProt Q63881); format: cell-based
T1 sequence (Q63881 1-630): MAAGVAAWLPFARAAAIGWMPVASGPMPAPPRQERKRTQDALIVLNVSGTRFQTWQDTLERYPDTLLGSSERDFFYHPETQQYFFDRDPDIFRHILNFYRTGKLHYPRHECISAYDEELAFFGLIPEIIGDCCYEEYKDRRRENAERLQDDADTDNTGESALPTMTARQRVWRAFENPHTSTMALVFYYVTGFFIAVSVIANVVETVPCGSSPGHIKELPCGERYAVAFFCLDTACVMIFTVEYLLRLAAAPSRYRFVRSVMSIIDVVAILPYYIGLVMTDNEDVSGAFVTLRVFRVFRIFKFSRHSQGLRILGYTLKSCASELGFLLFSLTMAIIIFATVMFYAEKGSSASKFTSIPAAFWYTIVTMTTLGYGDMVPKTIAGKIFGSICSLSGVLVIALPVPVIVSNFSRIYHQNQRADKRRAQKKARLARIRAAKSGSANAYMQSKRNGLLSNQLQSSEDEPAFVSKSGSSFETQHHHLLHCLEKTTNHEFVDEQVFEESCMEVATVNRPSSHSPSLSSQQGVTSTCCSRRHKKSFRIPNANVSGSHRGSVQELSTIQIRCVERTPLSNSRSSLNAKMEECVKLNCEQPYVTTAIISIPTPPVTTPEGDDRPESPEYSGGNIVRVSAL
Method in brief: (§1)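 Rat Kv4.2 (WT or QuikChange mutant) RNA co-injected equimolar with KChIP1b, 5–10 ng/oocyte, into Xenopus oocytes held 1–5 d at 17–19 °C. Two-electrode voltage clamp at room temperature in perfused Na/K methanesulfonate HEPES saline, pH 7.4–7.5, with P/−4 or P/−6 leak subtraction. Peak current at +40 mV (from −90 mV) after 10 min of 10 μM AA is expressed relative to pre-AA current. Mean ± SE, n = cells.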

[2] = molecular target: T2, Kv4.2 V261F mutant channels (co-injected with KChIP1b) (Rattus norvegicus, UniProt Q63881, V261F); experiment: Two-electrode voltage clamp, V261F mutant Kv4.2/KChIP1b in Xenopus oocytes; format: cell-based
T2 sequence (Q63881 1-630 V261F): T1 sequence (Q63881 1-630) with V261F
Method in brief: as §1

[3] = molecular target: T3, Kv4.2 K318Q mutant channels (co-injected with KChIP1b) (Rattus norvegicus, UniProt Q63881, K318Q); experiment: Two-electrode voltage clamp, K318Q mutant Kv4.2/KChIP1b in Xenopus oocytes; format: cell-based
T3 sequence (Q63881 1-630 K318Q): T1 sequence (Q63881 1-630) with K318Q
Method in brief: as §1

[4] = tested on: group of mutant Kv4.2 channels (V261F, K318Q, V261F/K318Q); experiment: Two-electrode voltage clamp, grouped mutant Kv4.2 channels; format: cell-based, rat; details: 10 µM AA
Method in brief: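 Xenopus oocytes co-expressing rat Kv4.2 (WT or mutant) with equimolar KChIP1b were recorded by two-electrode voltage clamp at room temperature. Peak conductance was calculated as G = I/(Vm − Vh), with Vh = −100 mV, and normalized to each cell's Gmax. It was plotted against step potential without and with 10 μM AA and fit to a first-order Boltzmann function to give V1/2 and slope.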

[5] = read-out: inhibition of the peak K+ current

V1/2 of conductance-voltage curve with AA ([1]; 10 µM AA, WT): −13.4 mV
rightward shift in V1/2 of the conductance-voltage relationship in the presence of AA ([1]; 10 µM AA, WT): +7 mV
slope factor (k) of Boltzmann fit with AA ([1]; 10 µM AA, WT): 12.1
decrease in Kv4.2 currents ([1]; 10 µM AA, n = 3, same batch of oocytes as Kv1.2/2.1, +40 mV test potential): 30.7 ± 1.8%
Kd ([1]; fitted Kd for AA inhibition of peak current, Hill equation, nH = 1, +40 mV, 1 to 300 µM AA, WT): 21.1 µM
inhibition at 10 µM [1, 5]: 30%
V1/2 of conductance-voltage curve with AA ([2]; 10 µM AA, V261F): −17.1 mV
slope factor (k) of Boltzmann fit with AA ([2]; 10 µM AA, V261F): 10.9
inhibition at 10 µM [2, 5]: 18%
V1/2 of conductance-voltage curve with AA ([3]; 10 µM AA, K318Q): −8.6 mV
slope factor (k) of Boltzmann fit with AA ([3]; 10 µM AA, K318Q): 11.3
inhibition at 10 µM [3, 5]: 12%
Compound: CCCCC/C=C\C/C=C\C/C=C\C/C=C\CCCC(=O)O [AA, arachidonic acid]
average shift in V1/2 in the presence of AA for the three mutant constructs [4]: +5.7 mV
